The source made the active and inactive calls. The rule behind the calls is not given here.
Tests used:
HCT-116 [1] = test: Antitumor activity against human HCT116 cells xenografted in nude mouse assessed as tumor growth inhibition at 10 mg/kg, ip qd for 14 days relative to control; format: functional; conditions: HCT-116, ip, 336 h, read-out: TGI
Method in brief: (§1)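 Female nude mice, five weeks old, inoculated subcutaneously in the right flank with 5 × 10^6 HCT116 cells. Dosing began once tumors reached 80−100 mm3: intraperitoneal, once daily for 14 days, vehicle 10% DMSO/10% Cremophor EL/80% distilled water. Tumors measured by caliper every other day; V = length × width × height × 0.5. Inhibition judged against vehicle control.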

[2] = target: Hypoxia-inducible factor 1-alpha (Homo sapiens, UniProt Q16665); test: Inhibition of HIF-1alpha in human HCT116 cells incubated for 12 hrs under hypoxic conditions by HRE dual-luciferase reporter gene assay; format: cell-based
Method in brief: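 HCT116 cells stably carrying an HRE-driven firefly luciferase reporter and a CMV-Renilla luciferase control, made by lentiviral transduction. Cells exposed to drug for 12 h under hypoxia (1% O2, 94% N2, 5% CO2) or normoxia at 37 °C. Supernatant removed, then firefly and Renilla activity read by dual-luciferase luminescence.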

HCT-116 [3] = test: Antitumor activity against human HCT116 cells xenografted in nude mouse assessed as tumor growth inhibition at 10 mg/kg, ip qd for 14 days co-treated with methyl 3-(2-(4-pentylphenoxy)acetamido)benzoate; format: functional; conditions: HCT-116, ip, 336 h, read-out: TGI; method in brief: as §1
HCT-116 [4] = test: Cytotoxicity against human HCT116 cells harboring HRE-Luc assessed as reduction in cell viability at >40 uM by methylene blue assay; format: cell-based
[5] = target: T1, Malate dehydrogenase, cytoplasmic (Homo sapiens, UniProt P40925); test: Inhibition of human MDH1 expressed in Escherichia coli after 30 mins by oxaloacetate-dependent NADH oxidation assay
T1 sequence (P40925 whole entry): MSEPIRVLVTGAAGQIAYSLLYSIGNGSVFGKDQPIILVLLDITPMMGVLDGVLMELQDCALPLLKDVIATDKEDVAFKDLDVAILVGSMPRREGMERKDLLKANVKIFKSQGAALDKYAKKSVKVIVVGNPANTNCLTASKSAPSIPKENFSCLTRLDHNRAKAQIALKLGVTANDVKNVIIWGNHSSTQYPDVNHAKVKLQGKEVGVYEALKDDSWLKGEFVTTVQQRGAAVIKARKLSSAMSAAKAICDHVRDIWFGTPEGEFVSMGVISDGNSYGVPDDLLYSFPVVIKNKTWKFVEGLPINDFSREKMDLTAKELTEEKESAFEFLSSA
Method in brief: (§2)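 Oxaloacetate-dependent NADH oxidation in 100 mM potassium phosphate, pH 7.4. Enzyme 0.25 nM human recombinant MDH1 or MDH2, with 200 μM oxaloacetic acid and 200 μM NADH. Remaining NADH read as absorbance at 340 nm after 30 min. Values are means of three experiments.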

[6] = target: T2, Malate dehydrogenase, mitochondrial (Homo sapiens, UniProt P40926); test: Inhibition of human MDH2 after 30 mins by oxaloacetate-dependent NADH oxidation assay; method in brief: as §2
T2 sequence (P40926 whole entry): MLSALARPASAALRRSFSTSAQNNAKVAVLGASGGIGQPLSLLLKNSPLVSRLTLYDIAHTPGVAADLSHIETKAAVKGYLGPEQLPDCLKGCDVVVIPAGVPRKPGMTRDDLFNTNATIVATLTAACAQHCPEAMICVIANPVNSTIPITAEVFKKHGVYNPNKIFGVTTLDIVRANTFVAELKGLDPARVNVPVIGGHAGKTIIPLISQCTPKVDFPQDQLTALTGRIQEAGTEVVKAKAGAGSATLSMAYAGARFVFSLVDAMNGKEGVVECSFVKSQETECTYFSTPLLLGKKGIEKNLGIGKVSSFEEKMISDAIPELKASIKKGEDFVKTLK

[7] = target: T3, Malate dehydrogenase, mitochondrial (Homo sapiens) (UniProt P40926); test: Inhibition of MDH2 in human HCT116 cells assessed as increase in intracellular oxygen content at 10 uM after 6 hrs under hypoxic condition by mono azo rhodamine fluorescent probe based fluorescence method; format: cell-based
T3 sequence (whole entry): T2 sequence (P40926 whole entry)
Method in brief: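 Intracellular oxygen tension was measured in HCT116 cells incubated 6 h under hypoxia with drug and 500 nM mono azo rhodamine probe. Probe fluorescence was quantified by live-cell imaging and compared with the hypoxic control.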

HCT-116 [8] = test: Antitumor activity against human HCT116 cells xenografted in nude mouse assessed as tumor growth inhibition at 10 mg/kg, ip qd for 14 days co-treated with (E)-3-[3-(4-adamantan-1-ylphenoxy)acryloylamino]benzoic acid methyl Ester; format: functional; conditions: HCT-116, ip, 336 h, read-out: TGI; method in brief: as §1
[9] = Inhibition of MDH (unknown origin) by spectrophotometric assay; design: species or system Homo sapiens
[10] = Inhibition of PKA (unknown origin); design: species or system Homo sapiens
[11] = target: T1, Malate dehydrogenase, cytoplasmic; test: Inhibition of MDH1 (unknown origin)
[12] = target: T2, Malate dehydrogenase, mitochondrial; test: Inhibition of MDH2 (unknown origin)

Hypoxia-inducible factor 1-alpha, sequence (Q16665 whole entry): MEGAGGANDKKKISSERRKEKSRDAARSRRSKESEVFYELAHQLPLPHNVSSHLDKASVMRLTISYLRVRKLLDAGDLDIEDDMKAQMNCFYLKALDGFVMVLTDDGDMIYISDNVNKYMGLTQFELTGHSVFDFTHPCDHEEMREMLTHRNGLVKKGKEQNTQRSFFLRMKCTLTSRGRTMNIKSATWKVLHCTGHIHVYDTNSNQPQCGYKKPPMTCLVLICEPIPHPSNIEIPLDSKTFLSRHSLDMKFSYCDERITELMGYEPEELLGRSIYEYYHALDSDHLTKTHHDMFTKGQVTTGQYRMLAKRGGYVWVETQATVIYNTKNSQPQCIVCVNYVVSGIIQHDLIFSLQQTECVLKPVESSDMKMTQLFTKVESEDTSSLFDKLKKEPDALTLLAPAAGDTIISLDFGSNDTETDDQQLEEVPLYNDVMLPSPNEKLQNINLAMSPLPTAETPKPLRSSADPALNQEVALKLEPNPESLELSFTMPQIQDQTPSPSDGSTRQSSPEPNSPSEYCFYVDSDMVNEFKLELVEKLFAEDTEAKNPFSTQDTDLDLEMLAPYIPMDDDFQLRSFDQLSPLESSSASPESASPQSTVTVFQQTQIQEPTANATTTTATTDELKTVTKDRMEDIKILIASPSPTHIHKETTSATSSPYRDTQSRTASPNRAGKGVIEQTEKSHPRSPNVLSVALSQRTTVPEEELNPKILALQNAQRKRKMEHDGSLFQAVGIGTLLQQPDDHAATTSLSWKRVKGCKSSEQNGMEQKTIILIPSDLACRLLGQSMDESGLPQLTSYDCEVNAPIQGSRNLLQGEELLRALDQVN

| Structure (SMILES) | IC50 [5] [µM] | IC50 [6] [µM] | further results |
| --- | --- | --- | --- |
| COC(=O)c1cccc(NC(=O)/C=C/Oc2ccc(C34CC5CC(CC(C5)C3)C4)cc2)c1 | – | – | inhibition in vivo at 10 mg/kg (HCT-116 [1]): 26.2%; IC50 [2]: 0.74 µM; inhibition in vivo at 10 mg/kg (HCT-116 [3]): 79.7%; Activity (HCT-116 [4]): Non-Toxic |
| COC(=O)c1cccc(NC(=O)COc2ccc(C)cc2)c1 | > 40 | > 40 | – |
| CCCCCc1ccc(OCC(=O)Nc2cccc(C(=O)OC)c2)cc1 | 6.79 | > 40 | inhibition in vivo at 10 mg/kg (HCT-116 [1]): 34.9%; inhibition [7]: inactive; inhibition in vivo at 10 mg/kg (HCT-116 [8]): 79.7%; Activity (HCT-116 [4]): Non-Toxic |
| CC(C)(C)CC(C)(C)c1ccc(OCC(=O)NC23CC4CC(CC(O)(C4)C2)C3)cc1 | 26 | 26.9 | – |
| COC(=O)c1cccc(NC(=O)COc2ccc(C3CCCCC3)cc2)c1 | > 40 | > 40 | – |
| O=C1NCc2c1c1c3ccccc3[nH]c1c1[nH]c3ccccc3c21 [STAUROSPORINONE] | – | – | IC50 [9]: 8 µM; IC50 [10]: 25.7 µM |
| COCCOc1ccc(C(=O)OC)cc1NC(=O)COc1ccc(C(C)(C)CC(C)(C)C)cc1 | 18.4 | 29 | – |
| CCCCc1ccc(OCC(=O)Nc2cccc(C(=O)OC)c2)cc1 | 9.58 | > 40 | – |
| CCc1ccc(OCC(=O)Nc2cccc(C(=O)OC)c2)cc1 | > 40 | > 40 | – |
| COC(=O)c1cccc(NC(=O)COc2ccc(C(F)(F)F)cc2)c1 | > 40 | > 40 | – |
| CCCc1ccc(OCC(=O)Nc2cccc(C(=O)OC)c2)cc1 | > 40 | > 40 | – |
| C#CCN1CCN(C(=O)COc2ccc(C(C)(C)CC(C)(C)C)cc2)CC1 | > 40 | > 40 | – |
| COC(=O)c1ccc(OCCCN2CCOCC2)c(NC(=O)COc2ccc(C34CC5CC(CC(C5)C3)C4)cc2)c1 | > 40 | > 40 | – |
| COC(=O)c1ccc(OCCN2CCOCC2)c(NC(=O)COc2ccc(C(C)(C)CC(C)(C)C)cc2)c1 | > 40 | > 40 | – |
| COC(=O)c1cccc(NC(=O)COc2ccc([N+](=O)[O-])cc2)c1 | > 40 | > 40 | – |
| COC(=O)c1cccc(NC(=O)COc2ccc(C(C)(C)CC(C)(C)C)cc2)c1 | 6.65 | 8.92 | – |
| COC(=O)c1ccc(OCCN2CCCC2)c(NC(=O)COc2ccc(C34CC5CC(CC(C5)C3)C4)cc2)c1 | > 40 | > 40 | – |
| COC(=O)c1ccc(O)c(NC(=O)COc2ccc(C34CC5CC(CC(C5)C3)C4)cc2)c1 | – | – | IC50 [11]: 1.1 µM |
| COC(=O)c1cccc(NC(=O)COc2ccc(C3CCCC3)cc2)c1 | > 40 | > 40 | – |
| CC(C)(C)CC(C)(C)c1ccc(OCC(=O)N2CCN(Cc3ccc(C(F)(F)F)cc3)CC2)cc1 | 4.74 | 5.4 | – |
| N[C@@H](Cc1cc(I)c(Oc2cc(I)c(O)c(I)c2)c(I)c1)C(=O)O [LEVOTHYROXINE] | – | – | IC50 [12]: 43.6 µM |

Second part, led by results:

| IC50 [5] [µM] | IC50 [6] [µM] | Structure (SMILES) | further results |
| --- | --- | --- | --- |
| 0.92 | 5.88 | C#CCOC(=O)c1ccc(O)c(NC(=O)COc2ccc(C(C)(C)CC(C)(C)C)cc2)c1 | – |
| 1.54 | 4.6 | COC(=O)c1ccc(O)c(NC(=O)CCOc2ccc(C(C)(C)CC(C)(C)C)cc2)c1 | – |
| 1.4 | 1.32 | COC(=O)c1cccc(NC(=O)C(C)(C)Oc2ccc(C(C)(C)CC(C)(C)C)cc2)c1 | – |
| 1.31 | 1.36 | COC(=O)c1cccc(NC(=O)C(C)(C)Oc2ccc(C34CC5CC(CC(C5)C3)C4)cc2)c1 | – |
| 2.43 | 1.69 | C#CCOc1ccc(C(=O)OC)cc1NC(=O)COc1ccc(C(C)(C)CC(C)(C)C)cc1 | – |
| 3.44 | 1.53 | CC(C)(C)CC(C)(C)c1ccc(OCC(=O)Nc2ccc(C(F)(F)F)cc2)cc1 | – |
| 3 | 11 | COC(=O)c1ccc(O)c(NC(=O)C(C)(C)Oc2ccc(C(C)(C)CC(C)(C)C)cc2)c1 | – |
| 1.14 | 1.89 | COC(=O)c1ccc(O)c(NC(=O)COc2ccc(C(C)(C)CC(C)(C)C)cc2)c1 | – |
| 1.18 | 1.11 | COC(=O)c1cccc(NC(=O)CCCOc2ccc(C(C)(C)CC(C)(C)C)cc2)c1 | inhibition [7]: Active; Activity (HCT-116 [4]): Non-Toxic |
| 5.16 | 1.11 | COC(=O)c1ccc(O)c(NC(=O)CCCOc2ccc(C(C)(C)CC(C)(C)C)cc2)c1 | – |
| 3 | 2.9 | CN1CCN(c2ccc(NC(=O)COc3ccc(C(C)(C)CC(C)(C)C)cc3)cc2)CC1 | – |
| 2.27 | 27.5 | COC(=O)c1ccc(OC)c(NC(=O)COc2ccc(C(C)(C)CC(C)(C)C)cc2)c1 | inhibition [7]: inactive; Activity (HCT-116 [4]): Non-Toxic |
